Laboratory results as given in publication PMC10073089 (European Journal of Medicinal Chemistry, 2023).

Experiments:
[1] = Pharmacokinetic study in ICR; format: in vivo, mice; conditions: for improvement in plasma exposure (AUClast) compared to niclosamide: ICR (CD-1) mice, oral 30 mg/kg; for conversion of prodrug to parent compound 21: mice plasma after single-dose administration
Procedure, shortened: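 Mice (N = 3 per group) fasted 12 h before dosing. Test compound given in DMSO/0.5% HMPC (5/95, v/v), 30 mg/kg orally or 2.5 mg/kg intravenously. Femoral-vein blood taken at 0.25, 0.5, 1, 2, 4, 8 and 24 h. […] analysed by LC-MS/MS for prodrug and parent. Mole correction applied for prodrug dosing; AUClast derived.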

[2] = Metabolic stability in human liver microsomes; format: in vitro ADME; conditions: pH 7.4
Procedure, shortened: (§1)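 Microsomes at 0.33 mg/mL final in 0.1 M Tris pH 7.4 with 5 mM MgCl2, 0.01% DMSO and 0.005% BSA. Test compound at 1 μM final. Preincubated 10 min at 37 °C, then started with NADPH (1 mM final). Aliquots taken at 0, 7, 17, 30 and 60 min and quenched with cold methanol. After centrifugation, parent compound quantified by LC-MS/MS; half-life reported in min.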

[3] = tested on: BECN1; assay: Western blot assay, BECN1; format: cell-based; conditions: Vero-E6 cells
[4] = Metabolic stability in mouse liver microsomes; format: in vitro ADME; conditions: pH 7.4
Procedure, shortened: as §1

[5] = tested on: SKP2; assay: Western blot assay, SKP2 level in Vero-E6 cells; format: cell-based; conditions: 16 h
[6] = Sub-acute toxicity study; format: in vivo, ICR mice
Procedure, shortened: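 Male mice of 18–20 g in four groups of ten: one control group and three oral groups at 50, 100 and 200 mg/kg, dosed once daily for ten days. Body weight, food intake and behaviour checked daily. Animals fasted before dissection. Heart, liver, spleen, lung, kidney and administration site collected for organ weight and histology.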

| SMILES | improvement in plasma exposure (AUClast) compared to niclosamide [1] | half-life at 1 µM [2] | levels of BECN1 ([3]; 10 μM, vs control group) | half-life at 1 µM [4] | level of SKP2 [5] | conversion of prodrug to parent compound 21 [1] | other results |
| --- | --- | --- | --- | --- | --- | --- | --- |
| O=C(Nc1ccc(C(F)(F)F)cc1)c1cc(Cl)c(F)cc1O [Compound 19, 5-Chloro-4-fluoro-2-hydroxy-N-(4-(trifluoromethyl)phenyl)benzamide] | 3.19 fold | – | – | – | – | – | – |
| O=C(Nc1ccc(OC(F)(F)F)cc1)c1cc(Cl)c(F)cc1O [Compound 21, 5-Chloro-4-fluoro-2-hydroxy-N-(4-(trifluoromethoxy)phenyl)benzamide] | 10.84 fold | 120 min | higher than the control group | 22.6 min | reduced | – | levels of BECN1 ([3]; 3 μM and 1 μM): slightly increased; tolerability ([6]; ICR mice, oral dosage up to 200 mg/kg, ten days): well tolerated; changes in body weight, organ weight, or tissue histology ([6]; male ICR mice, 50, 100, 200 mg/kg once a day for ten days): No significant changes; mortality ([6]; male ICR mice, 50, 100, 200 mg/kg once a day, 10 days observation): No mortality |
| CC(C)C(=O)Oc1cc(F)c(Cl)cc1C(=O)Nc1ccc(OC(F)(F)F)cc1 [Compound 24, 4-Chloro-5-fluoro-2-((4-(trifluoromethoxy)phenyl)carbamoyl)phenyl isobutyrate] | – | – | – | – | – | rapidly hydrolyze to compound 21 | – |
| CC(=O)Oc1cc(F)c(Cl)cc1C(=O)Nc1ccc(OC(F)(F)F)cc1 [Compound 25, 4-Chloro-5-fluoro-2-((4-(trifluoromethoxy)phenyl)carbamoyl)phenyl acetate] | – | – | – | – | – | rapidly hydrolyze to compound 21 | – |
| C[C@H](N)C(=O)Oc1cc(F)c(Cl)cc1C(=O)Nc1ccc(OC(F)(F)F)cc1.Cl [Compound 26, 4-Chloro-5-fluoro-2-((4-(trifluoromethoxy)phenyl)carbamoyl)phenyll-alaninate monohydrochloride] | – | – | – | – | – | barely transforms to parent compound 21 | – |
| O=C(Nc1ccc([N+](=O)[O-])cc1Cl)c1cc(Cl)ccc1O [NIC, niclosamide, reference compound] | – | 13.3 min | higher than the control group | 5.86 min | reduced | – | – |
